These results are taken from paper PMC7747014 (Journal of medicinal chemistry, 2015).

In series [1] the target is T1, Human recombinant Top1 (Homo sapiens, UniProt P11387).
T1 sequence (P11387 1-765): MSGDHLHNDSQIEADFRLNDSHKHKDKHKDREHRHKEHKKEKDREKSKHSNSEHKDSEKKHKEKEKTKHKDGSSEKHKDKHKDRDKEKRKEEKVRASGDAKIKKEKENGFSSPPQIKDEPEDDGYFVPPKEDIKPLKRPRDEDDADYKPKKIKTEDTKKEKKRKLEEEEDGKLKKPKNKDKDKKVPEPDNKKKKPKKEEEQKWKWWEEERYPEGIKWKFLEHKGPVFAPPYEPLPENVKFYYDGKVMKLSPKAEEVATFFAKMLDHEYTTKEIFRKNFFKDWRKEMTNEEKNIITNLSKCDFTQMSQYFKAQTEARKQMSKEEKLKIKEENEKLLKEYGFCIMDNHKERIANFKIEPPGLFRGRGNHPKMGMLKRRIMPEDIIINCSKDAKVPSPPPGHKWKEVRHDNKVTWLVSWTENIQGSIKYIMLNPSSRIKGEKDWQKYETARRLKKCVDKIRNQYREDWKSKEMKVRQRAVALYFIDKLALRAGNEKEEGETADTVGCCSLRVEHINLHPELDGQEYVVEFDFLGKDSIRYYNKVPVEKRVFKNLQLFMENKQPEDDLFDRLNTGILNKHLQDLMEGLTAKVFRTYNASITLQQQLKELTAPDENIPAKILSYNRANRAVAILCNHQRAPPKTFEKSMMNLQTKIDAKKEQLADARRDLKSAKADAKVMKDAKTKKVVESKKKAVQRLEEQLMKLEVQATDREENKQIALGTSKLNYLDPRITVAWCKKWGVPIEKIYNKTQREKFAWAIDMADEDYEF
Briefly: Top1-mediated DNA cleavage assay. To be noted: graded relative to 1 μM camptothecin. It counts as biochemical.

Series [2] deals with 60 common human cancer cell lines (NCI-60). Nature of the series: NCI-60 five-dose screen, mean-graph midpoint. Type of series: cell-based. An outline of the steps:
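NCI-DTP screen across 60 human cancer cell lines. One-dose prescreen at 10 μM; compounds passing the cutoff went to five concentrations, 100 μM to 10 nM. GI50 per cell line interpolated from five-dose data.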

The target in another series is recombinant TDP1 (Homo sapiens, UniProt Q9NUW8). Briefly: Gel-based assay measuring the inhibition of recombinant TDP1. It counts as biochemical. To be noted: for IC50: read-out: TDP1 inhibition, semiquantitative IC50 scale.
Chain of recombinant TDP1 (Q9NUW8 whole entry): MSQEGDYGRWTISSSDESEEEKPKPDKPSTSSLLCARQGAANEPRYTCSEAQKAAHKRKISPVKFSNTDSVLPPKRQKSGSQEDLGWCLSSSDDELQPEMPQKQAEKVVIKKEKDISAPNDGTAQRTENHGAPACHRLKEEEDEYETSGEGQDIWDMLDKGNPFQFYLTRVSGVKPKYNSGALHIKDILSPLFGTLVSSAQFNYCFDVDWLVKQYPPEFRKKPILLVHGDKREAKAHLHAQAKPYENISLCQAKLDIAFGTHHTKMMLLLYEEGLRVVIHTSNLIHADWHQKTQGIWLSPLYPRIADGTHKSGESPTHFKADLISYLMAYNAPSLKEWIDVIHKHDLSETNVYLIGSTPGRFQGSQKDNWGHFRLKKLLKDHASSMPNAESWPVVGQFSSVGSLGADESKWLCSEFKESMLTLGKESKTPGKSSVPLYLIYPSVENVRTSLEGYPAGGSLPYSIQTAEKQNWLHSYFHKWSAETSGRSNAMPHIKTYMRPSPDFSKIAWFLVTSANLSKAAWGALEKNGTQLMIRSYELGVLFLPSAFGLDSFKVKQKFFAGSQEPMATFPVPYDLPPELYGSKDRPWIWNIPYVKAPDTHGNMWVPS
The subject of another series is colon HCT-116. The following applies: read-out: cytotoxicity (GI50 in μM) colon HCT-116; cited from earlier work.
The next series deals with ovarian OVACAR-3. To be noted: read-out: cytotoxicity (GI50 in μM) ovarian OVACAR-3; cited from earlier work.
The target of series [3] is T1, Human recombinant Top1. To be noted: graded relative to 1 μM camptothecin; cited from earlier work.
For a further series, the system named is lung HOP-62. The following applies: read-out: cytotoxicity (GI50 in μM) lung HOP-62; cited from earlier work.
The test system of series [4] is 60 common human cancer cell lines (NCI-60). To be noted: read-out: MGM; average GI50 across 60 cell lines; cited from earlier work.
Another series deals with breast MCF7. To be noted: read-out: cytotoxicity (GI50 in μM) breast MCF7; cited from earlier work.
The subject of a further series is melanoma UACC-62. The following applies: read-out: cytotoxicity (GI50 in μM) melanoma UACC-62; cited from earlier work.
A further series concerns prostate DU-145. To be noted: read-out: cytotoxicity (GI50 in μM) prostate DU-145; cited from earlier work.
[5] abbreviates: read-out: MGM values, range over the named series.
Setting [6] is: Homo sapiens, 60 cell, read-out: MGM.

The structures appear in SMILES notation. Counter-ions that a name gives are not always drawn. Like-named read-outs stand apart in the source and are kept apart here.

In the case of `O=C1c2cccc(O)c2-c2c1c1ccc([N+](=O)[O-])cc1c(=O)n2CCCn1ccnc1` [Compound 44, 6-(3-(1H-Imidazol-1-yl)propyl)-7-hydroxy-3-nitro-5H-indeno[1,2-c]isoquinoline-5,11(6H)-dione], the Top1 cleavage result on Human recombinant Top1 [1] is “+++ (75–95% activity)”.

For `Br.COc1cc2c(cc1O)C(=O)c1c-2n(CCCN)c(=O)c2cc([N+](=O)[O-])ccc12` [Compound 25, 6-(3-Aminopropyl)-9-hydroxy-8-methoxy-3-nitro-5H-indeno[1,2-c]isoquinoline-5,11(6H)-dione Hydrobromide], the GI50 in series [2] (setting [5]) was 16 to 21 nM. For the same compound, on recombinant TDP1, the “TDP1 inhibitory activity (in words)” value is given as “TDP1 inhibitors” and the IC50 is 12000 to 37000 nM.

Take `COc1cc2c(cc1O)-c1c(c3cc(OC)c(OC)cc3c(=O)n1CCCn1ccnc1)C2=O` [Compound 9]: the GI50 with colon HCT-116 is over 100 µM; in the series with ovarian OVACAR-3 it was over 100 µM; with lung HOP-62, over 100 µM; in series [4] it was 42000 ± 7000 nM; with breast MCF7, 0.05 µM; in the series on melanoma UACC-62, 0.33 µM. Also, in the series on prostate DU-145, the GI50 was over 100 µM. On Human recombinant Top1 [3], the Top1 cleavage entry is “++(+)”.

On to `COc1cc2c(cc1O)C(=O)c1c-2n(CCCN2CCOCC2)c(=O)c2cc([N+](=O)[O-])ccc12` [Compound 21, 9-Hydroxy-8-methoxy-6-(3-morpholinopropyl)-3-nitro-5H-indeno[1,2-c]isoquinoline-5,11(6H)-dione Hydrobromide], for which the GI50 in series [2] (setting [5]) was 16 to 21 nM.

As to `O=C1c2c(O)cccc2-c2c1c1ccc([N+](=O)[O-])cc1c(=O)n2CCCn1ccnc1` [Compound 60, 6-(3-(1H-Imidazol-1-yl)propyl)-10-hydroxy-3-nitro-5H-indeno-[1,2-c]isoquinoline-5,11(6H)-dione Hydrobromide], the GI50 in series [2] (setting [5]) was 234 to 3550 nM.

As to `O=C1c2c(O)cccc2-c2c1c1ccc([N+](=O)[O-])cc1c(=O)n2CCCN1CCOCC1` [Compound 56, 10-(Hydroxy)-6-(3-morpholinopropyl)-3-nitro-5H-indeno[1,2-c]-isoquinoline-5,11(6H)-dione], the GI50 in series [2] (setting [6]) is 3500 nM; in series [2] (setting [5]) it was 234 to 3550 nM.

Regarding `Br.NCCCn1c2c(c3ccc([N+](=O)[O-])cc3c1=O)C(=O)c1ccc(O)cc1-2` [Compound 63, 6-(3-Aminopropyl)-8-hydroxy-3-nitro-5H-indeno[1,2-c]-isoquinoline-5,11(6H)-dione Hydrobromide], the GI50 in series [2] (setting [6]) was 410 ± 1000 nM. Besides, the GI50 in series [2] (setting [5]) lay in the range of 56 to 407 nM. On recombinant TDP1, the “TDP1 inhibitory activity (in words)” value is “TDP1 inhibitors” and the IC50 lay in the range of 1000 to 12000 nM.

Consider `COc1cccc2c1-c1c(c3ccc([N+](=O)[O-])cc3c(=O)n1CCCN)C2=O` [Compound 4], for which the GI50 with ovarian OVACAR-3 is 2.3 µM; with lung HOP-62 it was 1.1 µM; with melanoma UACC-62 it was 2.3 µM; in the series on prostate DU-145 it was 1.1 µM. The Top1 cleavage entry on Human recombinant Top1 [3] is recorded as “++++”.

In the case of `Br.O=C1c2cc(O)ccc2-c2c1c1ccc([N+](=O)[O-])cc1c(=O)n2CCCN1CCOCC1` [Compound 69, 9-Hydroxy-6-(3-morpholinopropyl)-3-nitro-5H-indeno[1,2-c]-isoquinoline-5,11(6H)-dione Hydrobromide], on Human recombinant Top1 [1], the Top1 cleavage result is “+++++”.

Consider `O=C1c2ccc(O)cc2-c2c1c1ccc([N+](=O)[O-])cc1c(=O)n2CCCn1ccnc1` [Compound 59, 6-(3-(1H-Imidazol-1-yl)propyl)-8-hydroxy-3-nitro-5H-indeno[1,2-c]isoquinoline-5,11(6H)-dione Hydrobromide], for which the GI50 in series [2] (setting [5]) lay in the range of 56 to 407 nM.

As for `Br.NCCCn1c2c(c3ccc([N+](=O)[O-])cc3c1=O)C(=O)c1c(O)cccc1-2` [Compound 64, 6-(3-Amino-propyl)-10-hydroxy-3-nitro-5H-indeno[1,2-c]isoquinoline-5,11(6H)-dione Hydrobromide], the GI50 in series [2] (setting [6]) was 2000 nM. Moreover, the GI50 in series [2] (setting [5]) fell in the range of 234 to 3550 nM. For the same compound, on recombinant TDP1, the “TDP1 inhibitory activity (in words)” value is on record as “TDP1 inhibitors” and the IC50 fell in the range of 12000 to 37000 nM.

As for `Br.O=C1c2ccc(O)cc2-c2c1c1ccc([N+](=O)[O-])cc1c(=O)n2CCCN1CCOCC1` [Compound 55, 8-(Hydroxy)-6-(3-morpholinopropyl)-3-nitro-5H-indeno[1,2-c]-isoquinoline-5,11(6H)-dione], the Top1 cleavage entry on Human recombinant Top1 [1] is listed as “++++”. Besides, the GI50 in series [2] (setting [5]) lay in the range of 56 to 407 nM.

As for `Br.COc1cc2c(cc1O)-c1c(c3ccc([N+](=O)[O-])cc3c(=O)n1CCCn1ccnc1)C2=O` [Compound 34, 6-(3-(1H-Imidazol-1-yl)propyl)-8-hydroxy-9-methoxy-3-nitro-5H-indeno[1,2-c]isoquinoline-5,11(6H)-dione Hydrobromide], the Top1 cleavage result at Human recombinant Top1 [1] is listed as “++(+)”. In addition, the GI50 in series [2] (setting [6]) was 740 nM. The IC50 on recombinant TDP1 lay within 12000 to 37000 nM.

Regarding `O=C1c2ccccc2-c2c1c1ccccc1c(=O)n2CCCNCCCNCCCn1c2c(c3ccccc3c1=O)C(=O)c1ccccc1-2` [Compound 72], the IC50 on recombinant TDP1 is 1000 to 12000 nM.

With `COc1cc2c(cc1O)-c1c(c3ccc([N+](=O)[O-])cc3c(=O)n1CCCN1CCOCC1)C2=O` [Compound 32, 8-Hydroxy-9-methoxy-6-(3-morpholinopropyl)-3-nitro-5H-indeno[1,2-c]isoquinoline-5,11(6H)-dione Hydrobromide], the GI50 in series [2] (setting [6]) was 200 nM.

Regarding `Br.NCCCn1c2c(c3ccc([N+](=O)[O-])cc3c1=O)C(=O)c1cc(O)ccc1-2` [Compound 71, 6-(3-Aminopropyl)-9-hydroxy-3-nitro-5H-indeno[1,2-c]-isoquinoline-5,11(6H)-dione Hydrobromide], the Top1 cleavage result on Human recombinant Top1 [1] is listed as “++++”. Further, the GI50 in series [2] (setting [6]) was determined as 120 nM. Also, on recombinant TDP1, the “TDP1 inhibitory activity (in words)” value was “TDP1 inhibitors” and the IC50 fell in the range of 37000 to 111000 nM.

As for `O=C1c2cccc(O)c2-c2c1c1ccc([N+](=O)[O-])cc1c(=O)n2CCCN1CCOCC1` [Compound 43, 7-Hydroxy-6-(3-morpholinopropyl)-3-nitro-5H-indeno[1,2-c]-isoquinoline-5,11(6H)-dione], the Top1 cleavage result at Human recombinant Top1 [1] was “++ (50–75% activity)”.

Turning to `Br.COc1cc2c(cc1O)-c1c(c3ccc([N+](=O)[O-])cc3c(=O)n1CCCN)C2=O` [Compound 36, 6-(3-Aminopropyl)-8-hydroxy-9-methoxy-3-nitro-5H-indeno[1,2-c]isoquinoline-5,11(6H)-dione Hydrobromide], on recombinant TDP1, the “TDP1 inhibitory activity (in words)” value is “TDP1 inhibitors” and the IC50 lay in the range of 12000 to 37000 nM.

As for `COc1cc2c(cc1O)C(=O)c1c-2n(CCCn2ccnc2)c(=O)c2cc([N+](=O)[O-])ccc12` [Compound 23, 6-(3-(1H-Imidazol-1-yl)propyl)-9-hydroxy-8-methoxy-3-nitro-5H-indeno[1,2-c]isoquinoline-5,11(6H)-dione Hydrobromide], the GI50 in series [2] (setting [5]) is 16 to 21 nM.

With `Cl.NCCCn1c2c(c3ccc([N+](=O)[O-])cc3c1=O)C(=O)c1cccc(O)c1-2` [Compound 45, 6-(3-Aminopropyl)-7-hydroxy-3-nitro-5H-indeno[1,2-c]-isoquinoline-5,11(6H)-dione Hydrochloride], on Human recombinant Top1 [1], the Top1 cleavage entry is on record as “++ (50–75% activity)”. For the same compound, on recombinant TDP1, the “TDP1 inhibitory activity (in words)” value is “TDP1 inhibitors” and the IC50 was in the range of 12000 to 37000 nM.
